In ChEMBL document CHEMBL3425438, “Investigation of (E)-3-[4-(2-Oxo-3-aryl-chromen-4-yl)oxyphenyl]acrylic Acids as Oral Selective Estrogen Receptor Down-Regulators” (J Med Chem, 2015):
≈ marks a conversion by molar mass, not a printed value.

How the values were obtained:
Estrogen receptor [1] = biological target: T1, Estrogen receptor (Homo sapiens, UniProt P03372); assay: Binding affinity to ER alpha (unknown origin) by LanthaScreen TR-FRET competitive binding assay
T1 sequence (P03372 whole entry): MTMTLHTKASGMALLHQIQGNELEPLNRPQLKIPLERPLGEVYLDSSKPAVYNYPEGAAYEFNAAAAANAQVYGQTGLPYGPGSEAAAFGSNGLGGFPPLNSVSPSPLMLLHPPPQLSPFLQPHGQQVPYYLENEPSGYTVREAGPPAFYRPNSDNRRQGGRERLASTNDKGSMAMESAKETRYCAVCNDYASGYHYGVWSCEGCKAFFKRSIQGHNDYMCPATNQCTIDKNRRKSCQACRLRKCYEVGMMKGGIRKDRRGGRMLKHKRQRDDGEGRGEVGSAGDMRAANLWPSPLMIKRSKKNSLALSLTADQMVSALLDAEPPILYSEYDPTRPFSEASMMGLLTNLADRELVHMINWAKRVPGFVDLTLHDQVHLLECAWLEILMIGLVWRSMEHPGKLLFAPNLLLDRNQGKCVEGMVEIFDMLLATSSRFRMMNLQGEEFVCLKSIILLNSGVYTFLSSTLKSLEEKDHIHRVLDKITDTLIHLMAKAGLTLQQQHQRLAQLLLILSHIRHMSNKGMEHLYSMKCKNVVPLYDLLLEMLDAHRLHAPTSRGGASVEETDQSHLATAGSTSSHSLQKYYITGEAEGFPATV
Outline: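 LanthaScreen TR-FRET ERα competitive binding; 12-point half-log concentration response; TR-FRET emission ratio read on microplate reader; IC50 reported.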

Estrogen receptor [2] = biological target: T1, Estrogen receptor; assay: Suppression of ER alpha in human MCF7 cells after 24 hrs by immunostaining analysis; type: cell-based
[3] = Octanol-buffer partition coefficient, log D of the compound at ratio of 1:100 at pH 7.4 by shake-flask method; type: physicochemical
[4] = Dissociation constant, pKa of the compound by potentiometric analysis […] phenol; type: physicochemical
Outline: (§1)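 pKa (acid and phenol) by potentiometric titration.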

[5] = Intrinsic clearance in human hepatocytes measured per 10^6 cells; type: ADME, cell-based, Hepatocyte; details: read-out: CLH
[6] = Intrinsic clearance in rat hepatocytes measured per 10^6 cells; type: ADME, cell-based, Hepatocyte; details: read-out: CLH
Estrogen receptor [7] = biological target: T1, Estrogen receptor; assay: Antagonist activity at ER alpha in human MCF7 cells assessed as inhibition of estradiol-induced PR expression treated for 24 hrs after incubation with estradiol for 30 mins by laser scanning imaging cytometer analysis; type: cell-based
MCF7 = assay: Inhibition of cell proliferation in human MCF7 cells after 7 days by laser scanning imaging cytometer analysis; type: functional, cell-based; details: MCF7, 168 h
Outline: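 MCF-7 cells plated in reduced-serum medium the day before; concentration response for 7 days; cell number by nucleic acid stain, read on laser scanning imaging cytometer; EC50 for decrease in proliferation.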

[8] = Dissociation constant, pKa of the compound in acidic medium by potentiometric analysis; type: physicochemical; outline: as §1
[9] = Thermodynamic solubility of the compound in 0.1 M aqueous phosphate buffer at 25 degC at pH 7.4 after 24 hrs; type: physicochemical; details: read-out: Therm_solubility
[10] = Apparent permeability from apical to basolateral side in human Caco2 cells; type: ADME, cell-based; details: Caco-2
[11] = Free plasma concentration in human by LC-UV-MS analysis; type: ADME, cell-free
Outline: (§2)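 Equilibrium dialysis in plasma of the matching species at 37 °C; free and bound concentrations quantified by LC-UV-MS; reported as % free.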

[12] = Free plasma concentration in mouse by LC-UV-MS analysis; type: ADME, cell-free; outline: as §2
[13] = Free plasma concentration in rat by LC-UV-MS analysis; type: ADME, cell-free; outline: as §2
[14] = Intrinsic clearance in mouse hepatocytes measured per 10^6 cells; type: ADME, cell-based, Hepatocyte; details: read-out: CLH
[15] = Clearance in Alderley Park Han Wistar rat at 0.5 mg/kg, iv; type: ADME, organism-based; parameters: dose 0.5 mg/kg, route intravenous; details: in vivo
[16] = Volume of distribution at steady state in Alderley Park Han Wistar rat at 0.5 mg/kg, iv; type: ADME, organism-based; parameters: dose 0.5 mg/kg, route intravenous; details: in vivo, read-out: Vdss
Outline: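 Fed CD-1 mice or Alderley Park Han Wistar rats, two animals per study; IV 0.5 mg/kg as aqueous solution of DMSO and cyclodextrin; clearance and Vss derived.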

[17] = Oral bioavailability in Alderley Park Han Wistar rat at 5 mg/kg using HPMC/tween suspension; type: ADME, organism-based; details: in vivo
Outline: (§3)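 Fed Han Wistar rats, two per study; oral HPMC/tween suspension at 1, 5 or 50 mg/kg as stated per line; IV reference 0.5 mg/kg in aqueous DMSO/cyclodextrin.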

[18] = biological target: Voltage-gated inwardly rectifying potassium channel KCNH2 (Homo sapiens, UniProt Q12809); assay: Inhibition of hERG channel by electrophysiology; type: toxicity
[19] = Dissociation constant, pKa of the compound by potentiometric analysis; type: physicochemical; outline: as §1
[20] = Oral bioavailability in Alderley Park Han Wistar rat at 1 mg/kg using HPMC/tween suspension; type: ADME, organism-based; details: in vivo; outline: as §3
[21] = Drug metabolism in rat hepatocytes assessed as formation of glucuronide conjugates by LC-UV-MS analysis; type: ADME, cell-based, Hepatocyte

Sequence of Voltage-gated inwardly rectifying potassium channel KCNH2 (Q12809 whole entry): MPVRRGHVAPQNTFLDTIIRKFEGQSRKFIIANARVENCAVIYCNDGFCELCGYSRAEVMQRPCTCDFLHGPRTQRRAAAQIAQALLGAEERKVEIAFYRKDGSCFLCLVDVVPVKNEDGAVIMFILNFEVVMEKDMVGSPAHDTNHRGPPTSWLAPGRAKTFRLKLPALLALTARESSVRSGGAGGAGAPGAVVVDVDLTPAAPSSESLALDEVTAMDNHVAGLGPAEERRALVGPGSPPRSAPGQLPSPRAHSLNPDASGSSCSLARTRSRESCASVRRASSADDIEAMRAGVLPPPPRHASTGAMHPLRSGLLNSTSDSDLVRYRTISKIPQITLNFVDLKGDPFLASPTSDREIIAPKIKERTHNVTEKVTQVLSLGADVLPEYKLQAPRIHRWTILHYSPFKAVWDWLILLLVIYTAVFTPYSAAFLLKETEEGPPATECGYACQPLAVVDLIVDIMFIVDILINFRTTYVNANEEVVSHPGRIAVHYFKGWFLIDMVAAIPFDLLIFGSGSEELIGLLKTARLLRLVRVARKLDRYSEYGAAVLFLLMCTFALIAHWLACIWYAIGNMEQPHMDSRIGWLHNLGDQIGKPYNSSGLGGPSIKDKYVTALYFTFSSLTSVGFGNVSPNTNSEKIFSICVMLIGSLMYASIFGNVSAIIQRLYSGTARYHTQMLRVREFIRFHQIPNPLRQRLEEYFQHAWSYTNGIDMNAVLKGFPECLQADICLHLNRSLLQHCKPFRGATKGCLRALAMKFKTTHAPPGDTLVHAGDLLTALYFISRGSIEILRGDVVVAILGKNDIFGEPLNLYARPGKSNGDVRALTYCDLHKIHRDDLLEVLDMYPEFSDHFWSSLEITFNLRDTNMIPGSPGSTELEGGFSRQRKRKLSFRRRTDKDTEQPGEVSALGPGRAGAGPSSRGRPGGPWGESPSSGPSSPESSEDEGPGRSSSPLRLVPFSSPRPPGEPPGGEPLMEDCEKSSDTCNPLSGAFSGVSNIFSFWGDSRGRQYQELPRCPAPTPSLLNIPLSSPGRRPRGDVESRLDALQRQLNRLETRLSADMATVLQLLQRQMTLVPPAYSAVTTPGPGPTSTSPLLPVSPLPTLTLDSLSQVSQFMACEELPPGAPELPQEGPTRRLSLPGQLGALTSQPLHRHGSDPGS

| SMILES | IC50 (Estrogen receptor [1]) | IC50 (Estrogen receptor [2]) | logD [3] | hepatocyte CLint [5] | hepatocyte CLint [6] | further results |
| --- | --- | --- | --- | --- | --- | --- |
| COc1cc(F)ccc1-c1c(Cc2ccc(/C=C/C(=O)O)cc2)c2ccc(O)cc2oc1=O | 11 nM | 2260 nM | 1.8 |  |  |  |
| Cc1cc(F)ccc1-c1c(-c2ccc(/C=C/C(=O)O)cc2)c2ccc(O)cc2oc1=O | 5.8 nM | 256 nM | 2 |  |  |  |
| Cc1cc(F)ccc1-c1c(Oc2ccc(/C=C/C(=O)O)cc2)c2ccc(O)c(F)c2oc1=O | 3.2 nM | 509 nM | 0.6 | 11 µL/min/1e6 cells | 33 µL/min/1e6 cells | pKa [4]: 6.1 |
| Cc1cc(F)ccc1-c1c(N(C)c2ccc(/C=C/C(=O)O)cc2)c2ccc(O)cc2oc1=O | 9.9 nM | 60 nM | 2.3 |  |  |  |
| Cc1cc(F)ccc1-c1c(Oc2ccc(/C=C/C(=O)O)cc2)c2ccc(O)cc2oc1=O | 0.4 nM | 21 nM | 1.6 | 32 µL/min/1e6 cells | 50 µL/min/1e6 cells | IC50 (Estrogen receptor [7]): 27 nM; EC50 (MCF7): 4.5 nM; pKa [8]: 3.9; pKa [4]: 7.1; solubility thermodynamic at 24 h [9]: > 2000 µM; Papp A→B [10]: 19 ×10⁻⁶ cm/s; fraction unbound [11]: 0.0025; fraction unbound [12]: 0.028; fraction unbound [13]: 0.0051; hepatocyte CLint [14]: 68 µL/min/1e6 cells; clearance [15]: 35 mL/min/kg; Vd [16]: 0.9 L/kg; bioavailability [17]: 5% |
| O=C(O)/C=C/c1ccc(Cc2c(-c3ccc(F)cc3Cl)c(=O)oc3cc(O)ccc23)cc1 | 2.2 nM | 178 nM |  |  |  |  |
| CC/C(=C(\c1ccc(O)cc1)c1ccc(/C=C/C(=O)O)cc1)c1ccccc1 |  |  |  |  | 12 µL/min/1e6 cells | solubility thermodynamic at 24 h [9]: 200 µM (≈ 74.1 µg/mL); IC50 [18]: > 100000 nM; fraction unbound [13]: 0.0009 |
| Cc1cc(F)ccc1-c1c(Cc2ccc(/C=C/C(=O)O)cc2)c2ccc(C(F)F)cc2oc1=O | 390 nM | > 2150 nM | 2.2 | < 3 µL/min/1e6 cells | 16 µL/min/1e6 cells |  |
| Cc1cccc(-c2c(Cc3ccc(/C=C/C(=O)O)cc3)c3ccc(O)cc3oc2=O)c1 | 17 nM | 3090 nM | 2.2 |  |  |  |
| Cc1cc(OC(F)(F)F)ccc1-c1c(Cc2ccc(/C=C/C(=O)O)cc2)c2ccc(O)cc2oc1=O | 1 nM | 7 nM | 3.1 |  |  |  |
| Cc1cc(OC(F)(F)F)ccc1-c1c(Oc2ccc(/C=C/C(=O)O)cc2)c2ccc(C(F)F)cc2oc1=O | 50 nM | 506 nM | 3 | 11 µL/min/1e6 cells | 3 µL/min/1e6 cells |  |
| Cc1cc(F)ccc1-c1c(Nc2ccc(/C=C/C(=O)O)cc2)c2ccc(O)cc2oc1=O | 25 nM | 1450 nM | 1.3 |  |  |  |
| COc1ccc2c(Cc3ccc(/C=C/C(=O)O)cc3)c(-c3ccc(OC(F)(F)F)cc3)c(=O)oc2c1 | 1100 nM | 3600 nM | 3 | 23 µL/min/1e6 cells | 23 µL/min/1e6 cells |  |
| COc1ccc(-c2c(Cc3ccc(/C=C/C(=O)O)cc3)c3ccc(O)cc3oc2=O)cc1 | 3.8 nM | 350 nM | 1.9 |  |  |  |
| O=C(O)/C=C/c1ccc(Cc2c(-c3ccc(OC(F)(F)F)cc3)c(=O)oc3ccccc23)cc1 | 360 nM | 1300 nM | 2.8 | 8 µL/min/1e6 cells | 20 µL/min/1e6 cells |  |
| O=C(O)/C=C/c1ccc(Cc2c(-c3ccc(F)cc3F)c(=O)oc3cc(O)ccc23)cc1 | 3 nM | 660 nM | 1.7 |  |  |  |

| SMILES | IC50 (Estrogen receptor [1]) | IC50 (Estrogen receptor [2]) | logD [3] | hepatocyte CLint [5] | hepatocyte CLint [6] | further results |
| --- | --- | --- | --- | --- | --- | --- |
| COc1cccc(-c2c(Cc3ccc(/C=C/C(=O)O)cc3)c3ccc(O)cc3oc2=O)c1 | 41 nM | 5640 nM | 1.9 |  |  |  |
| CCOc1ccc2c(Oc3ccc(/C=C/C(=O)O)cc3)c(-c3ccc(OC(F)(F)F)cc3C)c(=O)oc2c1 | 50 nM | 253 nM |  | 20 µL/min/1e6 cells | 21 µL/min/1e6 cells |  |
| Cc1cc(F)ccc1-c1c(Oc2ccc(/C=C/C(=O)O)cc2)c2ccccc2oc1=O | 72 nM | 248 nM | 2 | 9 µL/min/1e6 cells | 27 µL/min/1e6 cells | IC50 (Estrogen receptor [7]): 330 nM; pKa [19]: 5.3; solubility thermodynamic at 24 h [9]: > 1500 µM; IC50 [18]: > 100000 nM; Papp A→B [10]: 47 ×10⁻⁶ cm/s; fraction unbound [11]: 0.005; fraction unbound [13]: 0.014; clearance [15]: 23 mL/min/kg; Vd [16]: 0.47 L/kg; bioavailability [20]: 47% |
| O=C(O)/C=C/c1ccc(Cc2c(-c3ccc(OC(F)(F)F)cc3)c(=O)oc3cc(O)ccc23)cc1 | 1.6 nM | 52 nM | 2.8 | 9 µL/min/1e6 cells | 40 µL/min/1e6 cells | pKa [4]: 8.7 |
| Cc1cc(F)ccc1-c1c(Cc2ccc(/C=C/C(=O)O)cc2)c2ccc(O)cc2oc1=O | 3.9 nM | 117 nM | 2.1 | 11 µL/min/1e6 cells | 81 µL/min/1e6 cells | pKa [4]: 7.7 |
| O=C(O)/C=C/c1ccc(Cc2c(-c3ccc(OC(F)(F)F)cc3)c(=O)oc3cc(F)ccc23)cc1 | 5800 nM | 10600 nM | 2.5 |  | 4.4 µL/min/1e6 cells |  |
| Cc1cc(Cl)ccc1-c1c(Cc2ccc(/C=C/C(=O)O)cc2)c2ccc(O)cc2oc1=O | 1.5 nM | 30 nM |  |  |  |  |
| Cc1cc(F)ccc1-c1c(Cc2ccc(/C=C/C(=O)O)cc2)c2ccc(N)cc2oc1=O |  | 1380 nM | 1.7 | 10 µL/min/1e6 cells | 18 µL/min/1e6 cells |  |
| Cc1cc(F)ccc1-c1c(Cc2ccc(/C=C/C(=O)O)cc2)c2c(F)cc(O)cc2oc1=O | 1.3 nM | 55 nM | 1.6 | 14 µL/min/1e6 cells | 69 µL/min/1e6 cells | pKa [4]: 7.2; Drug metabolism [21]: metabolite_detected |
| Cc1c(O)ccc2c(Cc3ccc(/C=C/C(=O)O)cc3)c(-c3ccc(OC(F)(F)F)cc3)c(=O)oc12 | 280 nM | 5840 nM | 3.4 | 20 µL/min/1e6 cells | 39 µL/min/1e6 cells | pKa [4]: 8.5 |
| O=C(O)/C=C/c1ccc(Cc2c(-c3ccc(Cl)cc3)c(=O)oc3cc(O)ccc23)cc1 | 3.7 nM | 471 nM | 2.4 |  |  |  |
| O=C(O)/C=C/c1ccc(Cc2c(-c3ccc(C(F)(F)F)cc3)c(=O)oc3cc(O)ccc23)cc1 | 4.6 nM | 531 nM | 2.6 |  |  |  |
| Cc1cc2c(Cc3ccc(/C=C/C(=O)O)cc3)c(-c3ccc(OC(F)(F)F)cc3)c(=O)oc2cc1O | 10 nM | 320 nM | 3.1 | 17 µL/min/1e6 cells | 37 µL/min/1e6 cells | pKa [4]: 7.6 |
| Cc1cc(F)ccc1-c1c(Oc2ccc(/C=C/C(=O)O)cc2)c2cc(F)c(O)cc2oc1=O | 7.4 nM | > 3000 nM | 0.8 | 28 µL/min/1e6 cells | 84 µL/min/1e6 cells | pKa [4]: 5.8 |
| O=C(O)/C=C/c1ccc(Cc2c(-c3cccc(OC(F)(F)F)c3)c(=O)oc3cc(O)ccc23)cc1 | 5.9 nM | 1710 nM | 2.9 |  |  |  |
